{
  "source": "paper PMC9302689",
  "about": "(British Journal of Clinical Pharmacology, 2022)",
  "key": {"[1]": {"assay": "Pharmacokinetics, first-in-human single ascending dose study", "assay_type": "in vivo", "details": "n = 8", "in_short": "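Healthy men received a single fasted dose of 3–200 mg, with 8 on active drug per cohort. Plasma was sampled pre-dose and at 0.25–36 h. Drug was quantified by validated LC–MS/MS (LLOQ 1.00 ng/mL). Cmax, tmax, t1/2, AUClast and AUC∞ were calculated by noncompartmental analysis using actual elapsed sampling times.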"}, "[2]": {"system": "healthy male subjects", "assay": "NeuroCart pupillometry", "assay_type": "in vivo, human", "details": "12-hour post-dose period", "in_short": "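In healthy men given a single dose or placebo, both eyes were photographed simultaneously with the head in a support. This was done twice pre-dose and at 0.5–10 h post-dose. Change from baseline over 12 h was analysed by MMRM against pooled placebo, with baseline as covariate.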"}, "[3]": {"system": "healthy male subjects", "assay": "NeuroCart adaptive tracking", "assay_type": "in vivo, human", "details": "12-hour post-dose period", "in_short": "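Fasted healthy men received a single dose or placebo capsule. Testing was done in a quiet, dim room, one subject at a time, after training at screening. Runs were twice pre-dose and at 0.5–10 h post-dose. The read-out was mean circle speed as % of maximum over 3.5 min. Change from baseline over 12 h was analysed by MMRM against pooled placebo, with baseline as covariate.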"}},
  "data": [
    {"compound": "CN1CCC23CCCCC2C1Cc1ccc(C(N)=O)cc13", "note": "(stereo not drawn) [ALKS 7119, (9α, 13α)‐17‐methylmorphinan‐3‐carboxamide]", "values": [
      {"measurement": "AUClast, range", "setting": "[1]; 125 mg single oral dose", "value": "3120.58 to 5579.28", "unit": "ng·h/mL"},
      {"measurement": "AUC∞, mean (SD)", "setting": "[1]; 125 mg single oral dose", "value": "4187.59 (840.18) hr*ng/ml"},
      {"measurement": "AUC∞, range", "setting": "[1]; 125 mg single oral dose", "value": "3188.91 to 5732.16", "unit": "ng·h/mL"},
      {"measurement": "Cmax, range", "setting": "[1]; 125 mg single oral dose", "value": "315.00 to 745.00", "unit": "ng/mL"},
      {"measurement": "Cmax/dose", "setting": "[1]; 125 mg single oral dose", "value": 3.58},
      {"measurement": "t1/2, mean (SD)", "setting": "[1]; 125 mg single oral dose", "value": "7.26 (0.99) h"},
      {"measurement": "t1/2, range", "setting": "[1]; 125 mg single oral dose", "value": "6.06 to 8.72", "unit": "h"},
      {"measurement": "tmax, median", "setting": "[1]; 125 mg single oral dose", "value": 2.00, "unit": "h"},
      {"measurement": "tmax, range", "setting": "[1]; 125 mg single oral dose", "value": "2.00 to 4.00", "unit": "h"},
      {"measurement": "AUC infinite/dose", "setting": "[1]; 150 mg single oral dose", "value": 30.22},
      {"measurement": "AUClast, mean (SD)", "setting": "[1]; 150 mg single oral dose", "value": "4361.53 (782.96) hr*ng/ml"},
      {"measurement": "AUClast, range", "setting": "[1]; 150 mg single oral dose", "value": "3622.31 to 6015.06", "unit": "ng·h/mL"},
      {"measurement": "AUC∞, mean (SD)", "setting": "[1]; 150 mg single oral dose", "value": "4533.66 (862.77) hr*ng/ml"},
      {"measurement": "AUC∞, range", "setting": "[1]; 150 mg single oral dose", "value": "3790.65 to 6362.63", "unit": "ng·h/mL"},
      {"measurement": "Cmax, mean (SD)", "setting": "[1]; 150 mg single oral dose", "value": "413.38 (65.38) ng/ml"},
      {"measurement": "Cmax, range", "setting": "[1]; 150 mg single oral dose", "value": "314.00 to 540.00", "unit": "ng/mL"},
      {"measurement": "Cmax/dose", "setting": "[1]; 150 mg single oral dose", "value": 2.76},
      {"measurement": "t1/2, mean (SD)", "setting": "[1]; 150 mg single oral dose", "value": "7.53 (0.88) h"},
      {"measurement": "t1/2, range", "setting": "[1]; 150 mg single oral dose", "value": "6.10 to 8.51", "unit": "h"},
      {"measurement": "tmax, median", "setting": "[1]; 150 mg single oral dose", "value": 2.00, "unit": "h"},
      {"measurement": "tmax, range", "setting": "[1]; 150 mg single oral dose", "value": "1.00 to 4.00", "unit": "h"},
      {"measurement": "AUC infinite/dose", "setting": "[1]; 175 mg single oral dose", "value": 34.02},
      {"measurement": "AUClast, mean (SD)", "setting": "[1]; 175 mg single oral dose", "value": "5754.94 (1013.23) hr*ng/ml"},
      {"measurement": "AUClast, range", "setting": "[1]; 175 mg single oral dose", "value": "4681.45 to 7356.86", "unit": "ng·h/mL"},
      {"measurement": "AUC∞, mean (SD)", "setting": "[1]; 175 mg single oral dose", "value": "5954.09 (1047.00) hr*ng/ml"},
      {"measurement": "AUC∞, range", "setting": "[1]; 175 mg single oral dose", "value": "4820.27 to 7488.93", "unit": "ng·h/mL"},
      {"measurement": "Cmax, mean (SD)", "setting": "[1]; 175 mg single oral dose", "value": "660.63 (167.66) ng/ml"},
      {"measurement": "Cmax, range", "setting": "[1]; 175 mg single oral dose", "value": "451.00 to 893.00", "unit": "ng/mL"},
      {"measurement": "Cmax/dose", "setting": "[1]; 175 mg single oral dose", "value": 3.78},
      {"measurement": "t1/2, mean (SD)", "setting": "[1]; 175 mg single oral dose", "value": "7.48 (0.87) h"},
      {"measurement": "t1/2, range", "setting": "[1]; 175 mg single oral dose", "value": "5.91 to 8.83", "unit": "h"},
      {"measurement": "tmax, median", "setting": "[1]; 175 mg single oral dose", "value": 2.01, "unit": "h"},
      {"measurement": "tmax, range", "setting": "[1]; 175 mg single oral dose", "value": "1.02 to 4.00", "unit": "h"},
      {"measurement": "AUC infinite/dose", "setting": "[1]; 200 mg single oral dose", "value": 33.61},
      {"measurement": "AUClast, mean (SD)", "setting": "[1]; 200 mg single oral dose", "value": "6490.47 (1144.87) hr*ng/ml"},
      {"measurement": "AUClast, range", "setting": "[1]; 200 mg single oral dose", "value": "5120.43 to 8737.25", "unit": "ng·h/mL"},
      {"measurement": "AUC∞, mean (SD)", "setting": "[1]; 200 mg single oral dose", "value": "6721.82 (1227.19) hr*ng/ml"},
      {"measurement": "AUC∞, range", "setting": "[1]; 200 mg single oral dose", "value": "5273.49 to 9126.15", "unit": "ng·h/mL"},
      {"measurement": "Cmax, mean (SD)", "setting": "[1]; 200 mg single oral dose", "value": "656.00 (104.74) ng/ml"},
      {"measurement": "Cmax, range", "setting": "[1]; 200 mg single oral dose", "value": "491.00 to 795.00", "unit": "ng/mL"},
      {"measurement": "Cmax/dose", "setting": "[1]; 200 mg single oral dose", "value": 3.28},
      {"measurement": "t1/2, mean (SD)", "setting": "[1]; 200 mg single oral dose", "value": "7.35 (0.58) h"},
      {"measurement": "t1/2, range", "setting": "[1]; 200 mg single oral dose", "value": "6.72 to 8.33", "unit": "h"},
      {"measurement": "tmax, median", "setting": "[1]; 200 mg single oral dose", "value": 3.00, "unit": "h"},
      {"measurement": "tmax, range", "setting": "[1]; 200 mg single oral dose", "value": "1.00 to 4.00", "unit": "h"},
      {"measurement": "Left pupil/iris ratio, LSM CFB", "setting": "[2]; 3 mg single oral dose", "value": 0.01},
      {"measurement": "Right pupil/iris ratio, LSM CFB", "setting": "[2]; 3 mg single oral dose", "value": 0.02},
      {"measurement": "Left pupil/iris ratio, LSM CFB", "setting": "[2]; 10 mg single oral dose", "value": 0.04},
      {"measurement": "Right pupil/iris ratio, LSM CFB", "setting": "[2]; 10 mg single oral dose", "value": 0.03},
      {"measurement": "Left pupil/iris ratio, LSM CFB", "setting": "[2]; 25 mg single oral dose", "value": 0.04},
      {"measurement": "Right pupil/iris ratio, LSM CFB", "setting": "[2]; 25 mg single oral dose", "value": 0.03},
      {"measurement": "Left pupil/iris ratio, LSM CFB", "setting": "[2]; 50 mg single oral dose", "value": 0.05},
      {"measurement": "Right pupil/iris ratio, LSM CFB", "setting": "[2]; 50 mg single oral dose", "value": 0.07},
      {"measurement": "Left pupil/iris ratio, LSM CFB", "setting": "[2]; 75 mg single oral dose", "value": 0.04},
      {"measurement": "Right pupil/iris ratio, LSM CFB", "setting": "[2]; 75 mg single oral dose", "value": 0.03},
      {"measurement": "Left pupil/iris ratio, LSM CFB", "setting": "[2]; 100 mg single oral dose", "value": 0.04},
      {"measurement": "Right pupil/iris ratio, LSM CFB", "setting": "[2]; 100 mg single oral dose", "value": 0.05},
      {"measurement": "Left pupil/iris ratio, LSM CFB", "setting": "[2]; 125 mg single oral dose", "value": 0.04},
      {"measurement": "Right pupil/iris ratio, LSM CFB", "setting": "[2]; 125 mg single oral dose", "value": 0.05},
      {"measurement": "Left pupil/iris ratio, LSM CFB", "setting": "[2]; 150 mg single oral dose", "value": 0.03},
      {"measurement": "Right pupil/iris ratio, LSM CFB", "setting": "[2]; 150 mg single oral dose", "value": 0.05},
      {"measurement": "Left pupil/iris ratio, LSM CFB", "setting": "[2]; 175 mg single oral dose", "value": 0.05},
      {"measurement": "Right pupil/iris ratio, LSM CFB", "setting": "[2]; 175 mg single oral dose", "value": 0.06},
      {"measurement": "Left pupil/iris ratio, LSM CFB", "setting": "[2]; 200 mg single oral dose", "value": 0.08},
      {"measurement": "Right pupil/iris ratio, LSM CFB", "setting": "[2]; 200 mg single oral dose", "value": 0.06},
      {"measurement": "Adaptive tracking, LSM CFB", "setting": "[3]; 3 mg single oral dose", "value": 0.15, "unit": "%"},
      {"measurement": "Adaptive tracking, LSM CFB", "setting": "[3]; 10 mg single oral dose", "value": 2.4, "unit": "%"},
      {"measurement": "Adaptive tracking, LSM CFB", "setting": "[3]; 25 mg single oral dose", "value": 0.24, "unit": "%"},
      {"measurement": "Adaptive tracking, LSM CFB", "setting": "[3]; 50 mg single oral dose", "value": 2.04, "unit": "%"},
      {"measurement": "Adaptive tracking, LSM CFB", "setting": "[3]; 75 mg single oral dose", "value": 0.25, "unit": "%"},
      {"measurement": "Adaptive tracking, LSM CFB", "setting": "[3]; 100 mg single oral dose", "value": 1.05, "unit": "%"},
      {"measurement": "Adaptive tracking, LSM CFB", "setting": "[3]; 125 mg single oral dose", "value": 0.8, "unit": "%"},
      {"measurement": "Adaptive tracking, LSM CFB", "setting": "[3]; 150 mg single oral dose", "value": 0.65, "unit": "%"},
      {"measurement": "Adaptive tracking, LSM CFB", "setting": "[3]; 175 mg single oral dose", "value": 0.9, "unit": "%"},
      {"measurement": "Adaptive tracking, LSM CFB", "setting": "[3]; 200 mg single oral dose", "value": 0.72, "unit": "%"}
    ]}
  ]
}
